# Screens as filed in PubChem.
# An excerpt weighted towards active compounds, which were near 1.6% of everything screened.
# Tb MetRS inh – Trypanosoma brucei MetRS inhibition; actives 0.4% (n = 360,000); inhibition, % at 11.9 µM; purified T. brucei MetRS, ATP depletion, Kinase-Glo luminescence; AID 624268;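 active = inhibition above a per-plate cutoff of the control wells' mean inhibition plus 3 SD, cut at about 5.5% in these data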;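 note: 0% = DMSO wells median and 100% = median of wells with control inhibitor compound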
#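 assay system = parasite MetRS enzyme | timing = 15 min preincubation, 2 h reaction, all 25 °C | evaluation = percent inhibition relative to median high and low control wells | medium = HEPES buffer containing pyrophosphatase, BSA, spermine, DTT | compound = single dose, 11.9 µM final nominal, 0.9% final DMSO | detection = Kinase-Glo luminescence, ATP depletion format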
# eIF4E 4G PPI – inhibitors of eIF4E and eIF4G interaction in translation initiation. P63073+Q04637. inhibition, % at 21.7 µM. TR-FRET eIF4E-eIF4GI(517-606) binding, 2 h. actives 0.37% (n = 220,000). AID 782;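 note: 0% = full FRET control wells and 100% = background wells lacking eIF4GI fragment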
# p97 ATPase inh – inhibitors of human p97 ATPase; inhibition, % at 8 µM; AID 1481; actives 0.42% (n = 220,000); recombinant p97 ATPase, Kinase-Glo ATP luminescence, 3 h; in the data active = inhibition above about 15%;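 note: 0% = DMSO vehicle and 100% = wells lacking enzyme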
# p47phox inh – blocks human p47phox regulatory protein of NADPH oxidases; inhibition, % at 24.7 µM; AID 1274; p47phox/p22phox peptide binding, fluorescence polarization, 2 h; actives 0.53% (n = 220,000); P14598;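 note: 0% = p47phox with labelled peptide and 100% = labelled peptide alone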
# Target sequence (P14598 whole entry, looked up): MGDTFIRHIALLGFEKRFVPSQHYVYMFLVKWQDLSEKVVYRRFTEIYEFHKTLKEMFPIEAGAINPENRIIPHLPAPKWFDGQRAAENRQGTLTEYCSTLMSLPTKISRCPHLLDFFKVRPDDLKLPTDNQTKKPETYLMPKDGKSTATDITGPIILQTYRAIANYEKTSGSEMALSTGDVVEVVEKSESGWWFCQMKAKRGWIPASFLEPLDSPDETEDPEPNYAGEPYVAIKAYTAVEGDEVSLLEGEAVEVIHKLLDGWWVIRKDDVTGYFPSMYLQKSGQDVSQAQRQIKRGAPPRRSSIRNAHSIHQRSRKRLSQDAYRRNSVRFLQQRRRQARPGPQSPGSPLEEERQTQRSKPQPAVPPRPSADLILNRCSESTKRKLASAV
# 14-3-3 Bad inh – disrupts binding of bovine 14-3-3 zeta to phospho-Bad peptide. TR-FRET 14-3-3zeta/Dy647-pBad peptide displacement, 1 h. inhibition, % at 21.7 µM. actives 0.71% (n = 220,000). AID 781;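 active = inhibition above about 70%, limit read from the data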;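 note: 0% = full 14-3-3 plus peptide FRET controls and 100% = background without 14-3-3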
# SUMO HTRF inh – inhibitors of human SUMOylation (UBC9); P63279; AID 2006; actives 0.36% (n = 290,000); HTRF SUMOylation assay, SAE1/SAE2 + UBC9, in vitro; inhibition, % at 35 µM; in the data active = inhibition above about 50%, passing the limit was not always enough
# * marks the source's active call; other numbers are inactive results; / = not tested or not shown.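 Rule for the calls, unless noted: active = inhibition above about 30% (limit read from the data); inactive = the rest.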
SMILES,Tb MetRS inh,eIF4E 4G PPI,p97 ATPase inh,p47phox inh,14-3-3 Bad inh,SUMO HTRF inh
CC(=O)OC1COC(OC(C)=O)CO1 (centres undefined),0,/,/,/,/,/
O=C(O)c1cc(-c2ccccc2)n(-c2ccccc2C(=O)O)n1,0,42*,1,-15,11,-31
Cc1cccc(SCc2noc(C(=O)NCC3CCCO3)c2C(=O)O)c1 (centres undefined),0,7,0,-20,34,-4
O=S(=O)(NCCCCNS(=O)(=O)c1ccc(F)cc1)c1ccc(F)cc1,-1,/,/,/,/,/
CC1(C)CC(c2nc(-c3ccc(Cl)cc3)cs2)CCS1 (centres undefined),-1,2,18*,-8,-6,-29
COc1ccccc1N(CC(=O)N1CCCCC1C)S(=O)(=O)c1ccc(Cl)cc1 (centres undefined),-1,/,/,/,/,/
O=c1c(O)c(-c2ccc(O)cc2O)oc2cc(O)cc(O)c12,/,9,49*,-37,57,18
CCOC(=O)N1CCN(C(C(=O)NC2CCCC2)C(C)C)CC1 (centres undefined),0,/,/,/,/,/
Cc1ccc(OCc2nc(C#N)c(NCCCn3ccnc3)o2)cc1,2,1,-3,8,-11,20
O=C1NC[C@H](CCCCN2CCN(CC3CCCCC3)C(=O)C2=O)N(CCc2ccccc2)C1=O,0,/,/,/,/,/
N#Cc1c(NCCN)nc(-c2ccccc2)c2c1CCCC2,-1,4,-1,42*,14,17
CN1CCN(/N=C/c2ccc(N(c3ccccc3)c3ccccc3)cc2)CC1,1,3,-1,46*,2,-8
NC1=NC(=O)/C(=C\c2ccsc2)S1,0,63*,4,-20,-2,15
CCCN1C(=O)c2cc(C(=O)O)ccc2C1O (centres undefined),0,7,0,-8,83*,22
COc1cc(N=c2ssnc2Cl)cc(OC)c1OC,1,67*,0,1,38,-26
COc1ccc(OC)c(C2Nc3ccccc3NC3=C2C(=O)CC(C)(C)C3)c1 (centres undefined),0,/,/,/,/,18
CN1C(=O)N(C)C2(c3ccccc3)N(C)C(=O)NC12c1ccccc1 (centres undefined),-2,-17,2,49*,5,4
O=c1oc2ccc3ccccc3c2cc1-c1nnc(-c2ccccc2)o1,-2,-44,-3,-1,5,13
O=C(CCc1nnc2n(Cc3ccc(F)cc3)c(=O)c3ccccc3n12)N1CCN(c2ccccn2)CC1,0,/,/,/,/,11
COc1cccc(C(=O)Nc2nnc(-c3ccc(F)cc3)o2)c1,0,95*,/,-8,-8,-8
Cc1nn(CCC(=O)O)c2nc(-c3cccnc3)cc(C(F)(F)F)c12,-1,11,4,-7,73*,28
O=C(NCC[C@H]1CC[C@H](NS(=O)(=O)c2ccccc2F)[C@@H](CO)O1)c1ccc(F)cc1,-1,/,/,/,/,/
CCN(CC)Cc1c(CC(C)C)oc(C)c1C(=O)O,0,6,2,2,65,8
CCOc1ccc2nc(COC(=O)c3ccco3)c(C(C)=O)[n+]([O-])c2c1,0,5,7,48*,17,-8
O=C(NNc1ccccc1)c1ccc(Cl)c(Cl)c1,0,/,/,/,/,/
COC(=O)COc1ccc(C(C2C(=O)CC(C)(C)CC2=O)C2C(=O)CC(C)(C)CC2=O)cc1,-1,/,/,/,/,-7
COc1cc(OC)cc(C(=O)N2CCN(C3CCN(Cc4ccccc4)CC3)CC2)c1,0,7,3,4,73*,-1
Cc1nc(NC(=O)c2ccc(Cl)cc2)sc1-c1csc(Nc2cccc(F)c2)n1,/,-11,5,158*,73*,10
O=C(Cn1cc(C(=O)c2cccs2)c2ccccc21)NCC1CCCO1 (centres undefined),0,5,4,-8,6,-1
